Active and inactive are the calls of the source. The rule behind the calls is not given here.
Columns and labels:
NCI-H292 = test: Cytotoxicity against human NCI-H292 cells after overnight incubation by MTT assay; type: functional, cell-based
Summary of the method: (§1)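 MTT (5 mg/ml) was added for 3 h at 37 °C, formazan dissolved in DMSO, and absorbance read at 540 nm. Viability is relative to untreated cells (100%), fitted to a four-parameter Hill equation. IC50 is 50% formazan formation versus drug-free control. Triplicates, at least three independent experiments.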

HeLa [1] = test: Cytotoxicity against human HeLa cells after overnight incubation by MTT assay; type: functional, cell-based; summary of the method: as §1
COLO 205 = test: Cytotoxicity against human COLO205 cells assessed as growth at 10 uM after 48 hrs by sulforhodamine B assay; type: functional; settings: COLO 205, 48 h, read-out: Activity
Summary of the method: (§2)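 NCI-60 one-dose screen at 10 µM. Cells in RPMI 1640 with 5% FBS and 2 mM L-glutamine were plated at 5000–40,000/well and preincubated 24 h. Drug was then applied for 48 h at 37 °C, 5% CO₂. Adherent cells were fixed with cold TCA (10% final) and stained with SRB. Growth % is relative to the no-drug control and the time-zero cell number; negative values indicate lethality.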

[2] = Cytotoxicity against human 16HBE cells after overnight incubation by MTT assay; type: functional, cell-based; settings: 16HBE14o-; summary of the method: as §1
[3] = Cytotoxicity against human LAN5 cells after overnight incubation by MTT assay; type: functional, cell-based; settings: LA-N-5; summary of the method: as §1
MCF7 = test: Cytotoxicity against human MCF7 cells after overnight incubation by MTT assay; type: functional, cell-based; summary of the method: as §1
T47D = test: Cytotoxicity against human T47D cells assessed as growth at 10 uM after 48 hrs by sulforhodamine B assay; type: functional; settings: read-out: Activity; summary of the method: as §2
CCRF-CEM = test: Cytotoxicity against human CCRF-CEM cells assessed as growth at 10 uM after 48 hrs by sulforhodamine B assay; type: functional; settings: read-out: Activity; summary of the method: as §2
HeLa [4] = test: Induction of mitochondrial membrane depolarization in human HeLa cells at < 10 uM after overnight incubation by FACS analysis; type: functional, cell-based
Summary of the method: (§3)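 HeLa cells (175,000/well) were incubated overnight with serial drug concentrations. They were washed with PBS, incubated 30 min at 37 °C in Krebs Ringer buffered saline, detached, and collected in buffer with 1% FCS. At least 2 × 10⁴ cells were analysed by flow cytometry, with the TMRM signal read on FL2. Depolarization was gated on cells treated overnight with staurosporine as positive control, and the untreated-cell signal was subtracted. Triplicates, replicated twice.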

MOLT-4 = test: Cytotoxicity against human MOLT4 cells assessed as growth at 10 uM after 48 hrs by sulforhodamine B assay; type: functional; settings: MOLT-4, 48 h, read-out: Activity; summary of the method: as §2
PC-3 = test: Cytotoxicity against human PC3 cells assessed as growth at 10 uM after 48 hrs by sulforhodamine B assay; type: functional; settings: PC-3, 48 h, read-out: Activity; summary of the method: as §2
SW-620 = test: Cytotoxicity against human SW620 cells assessed as growth at 10 uM after 48 hrs by sulforhodamine B assay; type: functional; settings: SW-620, 48 h, read-out: Activity; summary of the method: as §2
NCI-H522 = test: Cytotoxicity against human NCI-H522 cells assessed as growth at 10 uM after 48 hrs by sulforhodamine B assay; type: functional; settings: NCI-H522, 48 h, read-out: Activity; summary of the method: as §2
Caco-2 = test: Cytotoxicity against human Caco2 cells after overnight incubation by MTT assay; type: functional, cell-based; summary of the method: as §1
UO-31 = test: Cytotoxicity against human UO31 cells assessed as growth at 10 uM after 48 hrs by sulforhodamine B assay; type: functional; settings: UO-31, 48 h, read-out: Activity; summary of the method: as §2
HOP-92 = test: Cytotoxicity against human HOP92 cells assessed as growth at 10 uM after 48 hrs by sulforhodamine B assay; type: functional; settings: HOP-92, 48 h, read-out: Activity; summary of the method: as §2
SNB-75 = test: Cytotoxicity against human SNB75 cells assessed as growth at 10 uM after 48 hrs by sulforhodamine B assay; type: functional; settings: SNB-75, 48 h, read-out: Activity; summary of the method: as §2
SK-MEL-2 = test: Cytotoxicity against human SK-MEL-2 cells assessed as growth at 10 uM after 48 hrs by sulforhodamine B assay; type: functional; settings: SK-MEL-2, 48 h, read-out: Activity; summary of the method: as §2
HeLa [5] = test: Induction of mitochondrial membrane depolarization in human HeLa cells at 1 uM after overnight incubation by FACS analysis; type: functional, cell-based; summary of the method: as §3
HeLa [6] = test: Cell cycle arrest in human HeLa cells assessed as accumulation at sub-G0/G1 phase at 5 to 50 uM after 72 hrs by propidium iodide staining-based FACS analysis; type: functional
Summary of the method: (§4)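 HeLa cells (1 × 10⁶) exposed 72 h to 5, 10, 25 or 50 µM of each compound. Cells were washed, trypsinized, fixed in chilled 70% ethanol on ice for more than 2 h, and stained with propidium iodide for 15 min at 37 °C in the dark. Cell-cycle phase distribution was read by flow cytometry against untreated control cells.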

HeLa [7] = test: Cell cycle arrest in human HeLa cells assessed as accumulation at G1 phase at 5 to 50 uM after 72 hrs by propidium iodide staining-based FACS analysis; type: functional; summary of the method: as §4
HeLa [8] = test: Induction of mitochondrial membrane depolarization in human HeLa cells at 3 to 4 uM after overnight incubation by FACS analysis; type: functional, cell-based; summary of the method: as §3
HeLa [9] = test: Cell cycle arrest in human HeLa cells assessed as accumulation at S phase at 50 uM after 72 hrs by propidium iodide staining-based FACS analysis; type: functional; summary of the method: as §4
IGROV-1 = test: Cytotoxicity against human IGROV1 cells assessed as growth at 10 uM after 48 hrs by sulforhodamine B assay; type: functional; settings: IGROV-1, 48 h, read-out: Activity; summary of the method: as §2
HeLa [10] = test: Cell cycle arrest in human HeLa cells assessed as accumulation at sub-G0/G1 phase at 50 uM after 72 hrs by propidium iodide staining-based FACS analysis; type: functional; summary of the method: as §4
HeLa [11] = test: Induction of mitochondrial membrane depolarization in human HeLa cells at 3 to 8 uM after overnight incubation by FACS analysis; type: functional, cell-based; summary of the method: as §3
HeLa [12] = test: Induction of mitochondrial membrane depolarization in human HeLa cells after overnight incubation by FACS analysis; type: functional, cell-based; summary of the method: as §3

Work on `Cc1cc(=O)n2nnc3cc(C#N)ccc3n12` yielded an IC50 (NCI-H292) of 43.6 µM, an IC50 (HeLa [1]) of 27 µM and a growth at 10 µM (COLO 205) of 104%. It also gave an IC50 [2] of 46.7 µM, an IC50 [3] of 28.2 µM and an IC50 (MCF7) of 35.9 µM. The growth at 10 µM (T47D) was 91%, the growth at 10 µM (CCRF-CEM) was 100% and the Activity (HeLa [4]) was “Active”. It also gave a growth at 10 µM (MOLT-4) of 95%, a growth at 10 µM (PC-3) of 101% and a growth at 10 µM (SW-620) of 110%. It also gave a growth at 10 µM (NCI-H522) of 97%, an IC50 (Caco-2) of 37.1 µM and a growth at 10 µM (UO-31) of 105%. For the same molecule, the growth at 10 µM (HOP-92) was 103%, the growth at 10 µM (SNB-75) was 96% and the growth at 10 µM (SK-MEL-2) was 99%.
For `Cc1cc(=O)n2nnc3cc(C(F)(F)F)ccc3n12`, the IC50 (NCI-H292) was greater than 100 µM, the Activity (HeLa [5]) was “Active” and the IC50 (HeLa [1]) was greater than 100 µM. The growth at 10 µM (COLO 205) was 108%, the Activity (HeLa [6]) was 7.2% and the IC50 [2] was 30.9 µM. The IC50 [3] was 15.1 µM, the IC50 (MCF7) was greater than 100 µM and the growth at 10 µM (T47D) was 115%. The growth at 10 µM (CCRF-CEM) was 103%, the growth at 10 µM (MOLT-4) was 91% and the growth at 10 µM (PC-3) was 101%. It also gave a growth at 10 µM (SW-620) of 118%, a growth at 10 µM (NCI-H522) of 97% and an IC50 (Caco-2) greater than 100 µM. For the same molecule, the growth at 10 µM (UO-31) was 84%, the growth at 10 µM (HOP-92) was 94% and the Activity (HeLa [7]) was -12%. For the same molecule, the growth at 10 µM (SNB-75) was 116% and the growth at 10 µM (SK-MEL-2) was 99%.
Molecule `Cc1cc2nnn3c(=O)cc(C)n3c2cc1C` has an IC50 (NCI-H292) of 23.4 µM, an IC50 (HeLa [1]) of 13.2 µM and a growth at 10 µM (COLO 205) of 66%. For the same molecule, the Activity (HeLa [8]) was “Active”, the Activity (HeLa [9]) was 10% and the IC50 [2] was 38.9 µM. The IC50 [3] was 95.5 µM, the growth at 10 µM (IGROV-1) was 91% and the IC50 (MCF7) was 46.7 µM. For the same molecule, the growth at 10 µM (T47D) was 97%, the growth at 10 µM (CCRF-CEM) was 19% and the growth at 10 µM (MOLT-4) was 82%. It also gave a growth at 10 µM (PC-3) of 100%, an Activity (HeLa [10]) of 18% and a growth at 10 µM (SW-620) of 94%. For the same molecule, the growth at 10 µM (NCI-H522) was 97%, the IC50 (Caco-2) was 46.8 µM and the growth at 10 µM (UO-31) was 84%. For the same molecule, the growth at 10 µM (HOP-92) was 93%, the growth at 10 µM (SNB-75) was 89% and the growth at 10 µM (SK-MEL-2) was 96%.
With `Cc1ccc2c(c1)nnn1c(=O)cc(C)n21` the IC50 (NCI-H292) was 25.1 µM, the IC50 (HeLa [1]) was 15.4 µM and the Activity (HeLa [11]) was “Active”. It also gave an IC50 [2] of 36.3 µM, an IC50 [3] of 93.3 µM and an IC50 (MCF7) of 42.6 µM. The IC50 (Caco-2) was 50.2 µM.
`Cc1cc(=O)n2nnc3ccc(Cl)cc3n12` gave an IC50 (NCI-H292) of 25.1 µM, an IC50 (HeLa [1]) of 15.8 µM and an IC50 [2] of 27.5 µM. For the same molecule, the IC50 [3] was 48.9 µM, the IC50 (MCF7) was 29.5 µM and the IC50 (Caco-2) was 34.6 µM.
In the case of `Cc1cc(=O)n2nnc3cc(Cl)c(Cl)cc3n12`, the IC50 (NCI-H292) is reported as 28.2 µM, the IC50 (HeLa [1]) is reported as 14.8 µM and the growth at 10 µM (COLO 205) is reported as -64%. It also gave an Activity (HeLa [9]) of 19.4%, an IC50 [2] of 13.5 µM and an IC50 [3] of 25.7 µM. The IC50 (MCF7) was 13.9 µM, the EC50 (HeLa [12]) was 3 µM and the growth at 10 µM (T47D) was 76%. For the same molecule, the growth at 10 µM (CCRF-CEM) was 23%, the growth at 10 µM (MOLT-4) was 59% and the growth at 10 µM (PC-3) was 94%. For the same molecule, the Activity (HeLa [10]) was 25.4%, the growth at 10 µM (SW-620) was 23% and the growth at 10 µM (NCI-H522) was 54%. The IC50 (Caco-2) was 25.7 µM, the growth at 10 µM (UO-31) was 81% and the growth at 10 µM (HOP-92) was 101%. For the same molecule, the growth at 10 µM (SNB-75) was 96% and the growth at 10 µM (SK-MEL-2) was 102%.
In the case of `Cc1cc(=O)n2nnc3cc(Cl)ccc3n12`, the IC50 (NCI-H292) is reported as 23.4 µM, the IC50 (HeLa [1]) is reported as 14.8 µM and the IC50 [2] is reported as 17.7 µM. For the same molecule, the IC50 [3] was 31.6 µM, the IC50 (MCF7) was 20.5 µM and the EC50 (HeLa [12]) was 5 µM. The IC50 (Caco-2) was 24 µM.

— ChEMBL document CHEMBL2390871, “Exploring the anticancer potential of pyrazolo[1,2-a]benzo[1,2,3,4]tetrazin-3-one derivatives: the effect on apoptosis induction, cell cycle and proliferation” (Eur J Med Chem, 2013)
